Most compounds without a hit are left out; they make up all but 1.5% or so of the library.
VLA-4 inh: inhibition in a human VLA-4 binding assay; VLA-4 expressing cells, ligand binding flow cytometry; P13612; inhibition, % (about 7 µM as worked out from the volumes in the protocol); 330,000 tested, 0.2% active; in the data active = inhibition above about 50%
Target sequence (P13612 whole entry, looked up): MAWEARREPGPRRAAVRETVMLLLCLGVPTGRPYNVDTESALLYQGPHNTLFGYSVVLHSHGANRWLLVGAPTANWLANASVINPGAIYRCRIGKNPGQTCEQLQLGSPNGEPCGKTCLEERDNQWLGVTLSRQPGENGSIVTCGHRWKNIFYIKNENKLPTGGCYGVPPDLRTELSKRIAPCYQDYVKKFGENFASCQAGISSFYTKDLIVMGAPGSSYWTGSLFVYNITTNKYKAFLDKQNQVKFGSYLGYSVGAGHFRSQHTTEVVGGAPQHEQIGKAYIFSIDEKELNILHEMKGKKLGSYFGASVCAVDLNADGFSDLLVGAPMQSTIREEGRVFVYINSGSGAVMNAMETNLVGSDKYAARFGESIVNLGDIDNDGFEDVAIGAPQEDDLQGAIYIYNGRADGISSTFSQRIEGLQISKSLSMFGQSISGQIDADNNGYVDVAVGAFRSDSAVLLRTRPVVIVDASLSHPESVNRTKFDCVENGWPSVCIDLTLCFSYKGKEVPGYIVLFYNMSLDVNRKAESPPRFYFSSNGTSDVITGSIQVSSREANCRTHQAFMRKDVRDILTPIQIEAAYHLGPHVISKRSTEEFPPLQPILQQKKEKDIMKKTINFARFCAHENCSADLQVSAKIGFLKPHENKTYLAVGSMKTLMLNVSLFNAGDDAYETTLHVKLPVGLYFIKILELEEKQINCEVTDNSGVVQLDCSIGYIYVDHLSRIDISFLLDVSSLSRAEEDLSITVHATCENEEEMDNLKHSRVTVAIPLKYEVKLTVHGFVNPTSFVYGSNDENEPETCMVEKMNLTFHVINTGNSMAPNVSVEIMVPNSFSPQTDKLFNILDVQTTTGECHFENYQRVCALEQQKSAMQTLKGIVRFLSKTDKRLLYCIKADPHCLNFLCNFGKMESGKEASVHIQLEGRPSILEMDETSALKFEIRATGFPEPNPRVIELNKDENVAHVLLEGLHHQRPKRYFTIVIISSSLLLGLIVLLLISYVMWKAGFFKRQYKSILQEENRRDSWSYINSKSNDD
T cell modulator: T cell immune modulators affecting CD8 T cell-vesicle binding; 2C CD8+ T cell-vesicle binding, flow cytometry; hits give low values; response (vesicle binding), % at 7 µM; 330,000 tested, 0.068% active; AID 2052;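 active = response, share of CD8 T cells binding vesicles, and their 90th percentile fluorescence all below set limits, cut at about 80% in these data, passing the limit was not always enough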;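 also: values below 100% mean blocked vesicle binding to the CD8+ T cells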
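Material: 2C TCR transgenic mouse naive CD8+ T cells, MACS-purified. Also added: QL9-charged Drosophila Ld/ICAM-1/B7-1 vesicles. Timing: binding 1.5 h at 37 °C. Measured by: high-throughput flow cytometry with anti-B7-1 and anti-CD8 staining. Read-out: percent CD8+ FL2 mean versus row control. Controls: Unloaded micro-vesicles (low), QL9 vesicles with 0.7% DMSO (high).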
CHT block: inhibits the human high affinity choline transporter; CHT-expressing cells, membrane potential dye, choline response; hits give low values; B-score at 10 µM; 310,000 tested, 0.86% active; AID 488975;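 active = B-score over 3 SD under the library average, and starting fluorescence ratio not unusually high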;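 also: choline stimulus applied at its EC90 after an EC20 pre-addition; B-score computed on integrated fluorescence ratio after choline addition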
CHT allo act: human CHT allosteric activation; B-score at 10 µM; CHT-expressing cells, membrane potential dye, choline EC20; hits give high values; LV-AA mutant CHT in HEK293 cells; Q9GZV3; 310,000 tested, 0.49% active;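 active = initial fluorescence not abnormally high and integrated response B-score, plate-corrected, over 3 SD above library mean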
CHT act confirm: confirmation of human choline transporter (CHT) activators | shares compounds with CHT allo act | CHT-expressing cells, membrane potential dye fluorescence (FDSS); % of choline EC20–EC90 response window; HEK293 expressing CHT LV-AA mutant; choline added at its EC20 | activation, % at 10 µM | 2,500 tested, 91% active;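 active = primary screen active, with duplicate mean activation above negative control mean plus 3 SD, cut at about 11% in these data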
HEK293 MP dye: counter-screen for CHT activators: effect in parental HEK293 cells. 2,500 tested, 62% active. shares compounds with CHT allo act. ratio readout change at 10 µM, hits read low. membrane potential dye fluorescence (FDSS); measured after EC20 choline addition;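 active = duplicate-averaged ratio beyond 3 SD from buffer wells, up or down, though filed actives are nearly all decreases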
* = called active by the depositor; i = inactive; nt = not tested or not shown.

SMILES	VLA-4 inh	T cell modulator	CHT block	CHT allo act	CHT act confirm	HEK293 MP dye
Cn1c(-c2ccccc2)c(C#Cc2ccc(N)cc2)c2ccccc21	-5	445	nt	nt	nt	nt
CCCCn1c(N)c(N(CCOC)C(=O)c2ccc(COc3ccccc3)o2)c(=O)[nH]c1=O	-1	280	i	6.7*	16*	i
Cc1ccc(C)c(S(=O)(=O)N2CCCOC2CNC(=O)C(=O)NCc2ccccn2)c1 (centres undefined)	8	154	i	i	nt	nt
COc1ccc(NC(=O)Cn2ccc3c(OC)cccc3c2=O)cc1	6	76	i	i	5	i
CCOc1ccc2[nH]c(C)c(CN3CCCCC3)c(=O)c2c1	8	i	i	7.6*	47*	-34*
COc1ccccc1N1CCN(C(=O)C2CCCN(c3ncnc4c3nc3n4CCCCC3)C2)CC1 (centres undefined)	-14	216	i	i	nt	nt
CCCC[C@H]1COCCS(=O)(=O)N1Cc1ccccc1F	-3	632	i	i	nt	nt
Cc1cc(N2CCCC2)nc2ccccc12	1	135	i	i	48*	-58*
O=C(NCCc1nc2ccccc2[nH]1)/C(=C/c1ccco1)NC(=O)c1ccco1	5	365	i	i	nt	nt
COc1ccccc1CNc1nc2ccccc2n1CCN1CCCCC1	13	264	i	6.3*	40*	-22*
CC(=O)Nc1ccc(N2C(=O)CSC2c2cccc(Br)c2)cc1 (centres undefined)	-5	313	i	i	nt	nt
O=C(NCc1ccon1)C1CCC(=O)N(CCc2ccc(Cl)cc2)C1 (centres undefined)	3	409	i	i	nt	nt
C(=N\NC1=NCCN1)/c1ccncc1	2	124	i	6.4*	54*	-54*
CCCc1nc2c(C)ccc(C)c2c(N)c1CC	15	424	i	i	55*	-52*
Cc1noc(C)c1NC(=O)Nc1cccc2c1O[C@H](CN(C)S(=O)(=O)c1cn(C)cn1)[C@@H](C)CN([C@H](C)CO)C2=O	31	252	nt	nt	nt	nt
CC(C)Cc1ccc(C(C)C(N)=NCCc2ccccc2)cc1 (centres undefined)	24	188	i	13*	6	i
CC(=O)c1ccc2c(c1)N(CCCN1CCC(CCO)CC1)c1ccccc1S2	32	968	i	9.1*	46*	-49*
CC(C)(C)OC(=O)N[C@H](C(=O)OC(C)(C)C)c1ccc2ccccc2c1	13	597	nt	nt	nt	nt
COc1ccccc1CC(=O)NC1CCCc2ccccc21 (centres undefined)	14	180	i	i	nt	nt
S=c1nc(-c2cccc(Cl)c2)[nH][nH]1	-8	261	i	i	nt	nt
CCOC(=O)N1CCN(c2ccnc3cc(Cl)ccc23)CC1	0	234	i	i	nt	nt
CCN(CC)C(=O)CSc1nnc(CCCCCNC(=O)OC(C)(C)C)o1	10	265	i	i	nt	nt
O=C(c1ccc(Cl)c(S(=O)(=O)N2CCCCC2)c1)N1CCN(c2ccccc2)CC1	-25	206	i	i	nt	nt
Cc1ccc2nc(C)cc(Nc3ccc4c(c3)OCCO4)c2c1	5	228	i	i	21*	-44*
O=C(Nc1ccccc1C(=O)O)/C(=C/c1ccc(Cl)cc1Cl)NC(=O)c1ccco1	-2	422	i	i	nt	nt
SMILES	VLA-4 inh	T cell modulator	CHT block	CHT allo act	CHT act confirm	HEK293 MP dye
CC(C)(C)c1ccc(C(=O)N2CCC(=O)N(C(COCc3ccccc3)Cc3ccccc3)CC2)cc1 (centres undefined)	18	788	i	i	3	i
C/C(CCC(C)C)=N\Nc1cc(C)c2ccccc2n1	15	102	i	7.4*	52*	i
Cc1nn(C)c(C)c1CNC(=O)Nc1ccc(Cl)cc1	-15	839	i	i	nt	nt
CCCCN(CCCC)CC(O)COc1ccccc1Br (centres undefined)	3	241	i	6.7*	26*	i
COc1ccc(-n2c(-c3ccc(Br)cc3)c[n+]3c2SC(C)C3)cc1 (centres undefined)	-5	355	i	i	36*	-52*
Cn1c(=O)c2c(nc(CN3CCCCC3)n2CCc2ccccc2)n(C)c1=O	12	142	i	12*	47*	i
COC(=O)c1c(C)[nH]c(C(=O)C(C)OC(=O)C2CC(=O)N(c3ccc(C)cc3)C2)c1C (centres undefined)	-17	197	nt	nt	nt	nt
CC(NCc1cc(Br)ccc1OCC(N)=O)C12CC3CC(CC(C3)C1)C2 (centres undefined)	-5	193	i	11*	23*	i
COc1ccc(S(=O)(=O)NCc2cc(=O)n(C)c(=O)n2C)cc1F	17	174	i	i	nt	nt
O=C(Nc1ccc2oc(-c3ccncc3)nc2c1)c1ccc2c(c1)OCCO2	0	347	i	i	nt	nt
CCCCC1(C)OC(=O)C(=Cc2ccc(N(C)C)cc2)C(=O)O1 (centres undefined)	-3	308	i	i	nt	nt
Cc1ccccc1C1c2[nH]c3ccccc3c2CCN1Cc1cccn1-c1ncccn1 (centres undefined)	3	306	i	6.3*	27*	i
Cc1sc2ncn(CCn3cnc4sc(C)c(C)c4c3=O)c(=O)c2c1C	2	598	i	i	nt	nt
COc1ccc(C(C)=O)cc1CSc1nc2ccccc2c(=O)n1-c1ccccc1C	0	150	i	i	25*	i
COc1ccc(-c2c(-c3cc(OC)c(OC)c(OC)c3)noc2C)cn1	14	0	i	6.7*	33*	i
Cc1noc(C)c1S(=O)(=O)N1CCCN(C(=O)/C=C/c2ccccc2F)CC1	-4	822	nt	nt	nt	nt
CC(C)c1cc(CNC(=O)c2ccc(OC3CCN(Cc4ccccn4)CC3)cc2)on1	1	413	i	i	nt	nt
NC(=O)c1ccc(NC(=O)c2cc(S(=O)(=O)N3CCCCC3)ccc2N2CCOCC2)cc1	20	329	nt	nt	nt	nt
CCOC(=O)N1CCN(C(=O)c2oc3ccc(S(=O)(=O)N4CCOCC4)cc3c2C)CC1	4	258	i	i	nt	nt
Cc1sc2ncn3c(C)nnc3c2c1C	-2	165	i	7*	59*	-58*
COc1ccc(CN2CCN(CCc3ccccc3)C(CCO)C2)cc1Cn1cncn1 (centres undefined)	-3	208	i	i	nt	nt
COc1ccc(Nc2nccc(N(C)C)c2C#N)cc1	5	307	i	i	50*	-42*
COc1ccc(S(=O)(=O)N2CCCCC2)cc1C(=O)N1CCCCCC1	-1	261	i	i	nt	nt

Screening data: PubChem BioAssay, several laboratories
